Measurements as given in ChEMBL document CHEMBL3286275, “Identification of 1-{2-[4-chloro-1'-(2,2-dimethylpropyl)-7-hydroxy-1,2-dihydrospiro[indole-3,4'-piperidine]-1-yl]phenyl}-3-{5-chloro-[1,3]thiazolo[5,4-b]pyridin-2-yl}urea, a potent, efficacious and orally bioavailable P2Y(1) antagonist as an antiplatelet agent” (Bioorg Med Chem Lett, 2014).
pIC50, pKi: −log10 of the molar value. In brackets after ≈: the same amount, converted by molar mass.

What was measured:
[1] = tested on: Liver microsome; test: Metabolic stability in human liver microsomes assessed as GSH adduct formation; type: ADME
In short: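 Human liver microsomes incubated with glutathione to detect reactive intermediates; GSH adduct (M+GSH) measured as percent.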

[2] = tested on: Liver microsome; test: Metabolic stability in human liver microsomes assessed as compound remaining; type: ADME
In short: (§1)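 Liver microsome stability: percent of compound remaining after incubation with […] (3 µM microsomes in some cases).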

[3] = target: T1, P2Y purinoceptor 1 (Homo sapiens, UniProt P47900); test: Antagonist activity at P2Y1 receptor in human platelets by FLIPR assay in presence of 2-methylthio-ADP
T1 sequence (P47900 whole entry): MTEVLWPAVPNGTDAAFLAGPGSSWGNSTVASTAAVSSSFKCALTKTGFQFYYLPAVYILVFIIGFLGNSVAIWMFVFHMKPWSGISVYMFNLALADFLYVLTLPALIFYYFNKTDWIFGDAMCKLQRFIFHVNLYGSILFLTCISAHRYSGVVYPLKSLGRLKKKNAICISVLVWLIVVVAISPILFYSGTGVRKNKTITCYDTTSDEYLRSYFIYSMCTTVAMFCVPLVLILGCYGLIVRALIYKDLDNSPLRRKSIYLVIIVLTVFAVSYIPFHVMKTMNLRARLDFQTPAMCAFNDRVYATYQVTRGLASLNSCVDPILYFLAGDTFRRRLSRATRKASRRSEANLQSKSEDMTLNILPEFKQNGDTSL
In short: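 Washed human platelets with endogenous P2Y1; calcium signalling read by FLIPR with reduced protein (~0.1% BSA); agonist 2-methylthio-ADP at 1 µM; IC50 given as mean ± SD.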

[4] = tested on: Platelet; test: Inhibition of ADP-induced platelet aggregation in platelet-rich human plasma; type: functional
In short: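 Human platelet-rich plasma; aggregation triggered by 10 µM ADP; IC50 determined.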

[5] = Aqueous solubility of the compound at pH 6.5; type: physicochemical; settings: aqueous medium
In short: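 Aqueous solubility taken on crystalline material: free base at pH 6.5, mono-methanesulfonic acid salt at pH 3.9.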

[6] = tested on: Liver microsome; test: Metabolic stability in rat liver microsomes assessed as compound remaining; type: ADME; in short: as §1
[7] = target: T1, P2Y purinoceptor 1; test: Binding affinity to P2Y1 receptor in human platelets
[8] = tested on: Rattus norvegicus; test: Antithrombotic activity in po dosed pentobarbital anesthetized rat assessed as reduction in FeCl2-induced thrombus weight administered 1 hr prior to FeCl2 challenge
[9] = tested on: Rattus norvegicus; test: Toxicity in rat assessed as prolongation of cuticle bleeding time at 10 mg/kg, po relative to control; type: organism-based; design: dose 10 mg/kg, route oral; settings: in vivo
In short: (§2)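 Pentobarbital-anesthetized rats dosed by oral gavage 1 h before bleeding-time induction. Vehicle was 1 ml/kg of 10% N,N-dimethylacetamide/90% dextrose 5% water, and compound was given at 0.3, 1, 3 and 10 mg/kg. Cuticle and mesenteric bleeding times were measured and expressed as fold prolongation relative to vehicle. Group sizes were indicated per group.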

[10] = tested on: Rattus norvegicus; test: Antithrombotic activity in pentobarbital anesthetized rat assessed as reduction in FeCl2-induced thrombus weight at 10 mg/kg, po administered 1 hr prior to FeCl2 challenge; type: functional; design: scale not given: the % may be the effect or the level left
In short: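 Pentobarbital-anesthetized rats; vehicle (1 ml/kg of 10% N,N-dimethylacetamide/90% dextrose 5% water) or 0.3, 1, 3, 10 mg/kg by oral gavage 1 h before FeCl2-induced carotid thrombosis or cuticle/mesenteric bleeding time. End points were thrombus weight and blood flow. Blood was drawn at the end of the thrombosis protocol for ex vivo aggregation. ID50 values derived; SEM reported.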

[11] = tested on: Rattus norvegicus; test: Toxicity in rat assessed as prolongation of mesentric bleeding time at 10 mg/kg, po relative to control; type: organism-based; design: dose 10 mg/kg, route oral; settings: in vivo; in short: as §2

With `CC(C)(C)CN1CCC2(CC1)CN(c1ccccc1NC(=O)Nc1ccc(OC(F)(F)F)cc1)c1c(O)cccc12` the Stability [1] was “Unstable”, the Stability [2] was 80% and the pIC50 [3] was 9.64. The pIC50 [4] was 5.80, the solubility [5] was 0.03 mg/mL (≈ 52.8 µM) and the Stability [6] was 87%. For the same compound, the pKi [7] was 8.40.
`CC(C)(C)CN1CCC2(CC1)CN(c1ccccc1NC(=O)Nc1ccc(OC(F)(F)F)cc1)c1ccccc12` showed a pIC50 [8] of 6.33.
In the case of `CC(C)(C)CN1CCC2(CC1)CN(c1ccccc1NC(=O)Nc1nc3ccc(F)cc3s1)c1c(O)ccc(Cl)c12`, the Stability [2] was 100%, the pIC50 [3] was 10.22 and the pIC50 [4] was 6.64. It also gave a Stability [6] of 89%.
In the case of `COC(=O)[C@H](c1ccccc1Cl)N1CCc2sccc2C1` [CLOPIDOGREL], the “fold change (FC)” value [9] was 6.2, the Activity [10] was 67% and the “fold change (FC)” value [11] was 8.2.
In the case of `CC(C)(C)CN1CCC2(CC1)CN(c1ccccc1NC(=O)Nc1ccc(OC(F)(F)F)cc1)c1ccc(O)cc12`, the pIC50 [3] was less than 6.82.
In the case of `CC(C)(C)CN1CCC2(CC1)CN(c1ccccc1NC(=O)Nc1ccc(OC(F)(F)F)cc1)c1c(O)ccc(Cl)c12`, the Stability [2] was 79%, the pIC50 [3] was 10.40 and the pIC50 [4] was 6.35. For the same compound, the Stability [6] was 88%.
With `CC(C)(C)CN1CCC2(CC1)CN(c1ccccc1NC(=O)Nc1ccc(C(F)(F)F)cc1)c1c(O)ccc(Cl)c12` the Stability [2] was 93%, the pIC50 [3] was 10.10 and the pIC50 [4] was 6.40. The Stability [6] was 93%.
Compound `CC(C)(C)CN1CCC2(CC1)CN(c1ccccc1NC(=O)Nc1ccc(OC(F)(F)F)cc1)c1cccc(O)c12` has a pIC50 [3] of less than 6.82.
Compound `CC(C)(C)CN1CCC2(CC1)CN(c1ccccc1NC(=O)Nc1ccc(OC(F)(F)F)cc1)c1c(O)ccc(C#N)c12` has a Stability [2] of 59%, a pIC50 [3] of 10.40 and a pIC50 [4] of 5.96. For the same compound, the Stability [6] was 51%.
